Assay results taken from the M2OR odorant receptor database.
Residue numbers refer to the chain shown, from its start.

Columns and labels:
Conditions in all cases: stereoisomer not certain
[1] = tested on: T1, OR4CB P8T
T1 sequence (whole entry): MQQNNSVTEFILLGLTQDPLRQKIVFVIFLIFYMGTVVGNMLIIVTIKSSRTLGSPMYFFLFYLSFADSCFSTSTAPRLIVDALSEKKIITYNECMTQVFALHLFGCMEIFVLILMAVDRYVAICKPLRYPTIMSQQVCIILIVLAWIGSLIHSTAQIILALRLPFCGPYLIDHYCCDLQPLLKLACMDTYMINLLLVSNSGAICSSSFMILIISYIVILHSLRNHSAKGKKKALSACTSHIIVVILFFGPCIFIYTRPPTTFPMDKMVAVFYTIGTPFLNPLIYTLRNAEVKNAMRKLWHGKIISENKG
Procedure, shortened: (§1)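 Assay methods differ from source to source, frequently being transient luciferase assays in mammalian cell lines. For each receptor–molecule pair, the label responsive (active) applies when the original authors judged the measured signal statistically different from baseline, and non-responsive (inactive) applies otherwise.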

[2] = tested on: OR4CC
Chain of OR4CC (as listed by the source): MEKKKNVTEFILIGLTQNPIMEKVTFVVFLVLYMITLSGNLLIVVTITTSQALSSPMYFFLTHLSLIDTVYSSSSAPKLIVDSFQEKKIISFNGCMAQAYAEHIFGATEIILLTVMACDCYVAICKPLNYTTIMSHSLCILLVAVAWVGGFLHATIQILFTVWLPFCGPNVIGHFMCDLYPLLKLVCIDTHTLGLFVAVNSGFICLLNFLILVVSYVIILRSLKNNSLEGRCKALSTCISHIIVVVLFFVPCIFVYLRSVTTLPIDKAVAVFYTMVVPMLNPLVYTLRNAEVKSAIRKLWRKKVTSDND
Procedure, shortened: as §1

[3] = tested on: OR4CD V133I
Chain of OR4CD V133I (as listed by the source, stated change not applied): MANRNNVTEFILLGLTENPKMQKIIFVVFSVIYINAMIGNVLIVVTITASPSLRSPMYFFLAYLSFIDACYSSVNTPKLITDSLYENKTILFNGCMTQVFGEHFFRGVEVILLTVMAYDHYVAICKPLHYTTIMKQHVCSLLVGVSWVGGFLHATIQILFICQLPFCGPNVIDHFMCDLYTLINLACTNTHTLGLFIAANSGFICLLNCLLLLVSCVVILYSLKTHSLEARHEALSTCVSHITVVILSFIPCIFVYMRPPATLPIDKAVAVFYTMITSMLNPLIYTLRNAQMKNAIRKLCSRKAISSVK
Procedure, shortened: as §1

[4] = tested on: T2, OR4CG T76A
T2 sequence (whole entry): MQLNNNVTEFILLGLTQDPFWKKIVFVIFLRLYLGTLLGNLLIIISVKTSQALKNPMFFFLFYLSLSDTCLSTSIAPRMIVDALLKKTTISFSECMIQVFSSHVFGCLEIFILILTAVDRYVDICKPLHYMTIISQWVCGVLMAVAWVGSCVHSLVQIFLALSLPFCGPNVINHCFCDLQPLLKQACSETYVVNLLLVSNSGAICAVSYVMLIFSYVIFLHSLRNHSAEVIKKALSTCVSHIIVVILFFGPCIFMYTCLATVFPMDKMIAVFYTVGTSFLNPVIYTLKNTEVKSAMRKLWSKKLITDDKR
Procedure, shortened: as §1

[5] = target: OR4D1 (Homo sapiens) (UniProt Q15615)
Chain of OR4D1 (Homo sapiens) (Q15615 whole entry): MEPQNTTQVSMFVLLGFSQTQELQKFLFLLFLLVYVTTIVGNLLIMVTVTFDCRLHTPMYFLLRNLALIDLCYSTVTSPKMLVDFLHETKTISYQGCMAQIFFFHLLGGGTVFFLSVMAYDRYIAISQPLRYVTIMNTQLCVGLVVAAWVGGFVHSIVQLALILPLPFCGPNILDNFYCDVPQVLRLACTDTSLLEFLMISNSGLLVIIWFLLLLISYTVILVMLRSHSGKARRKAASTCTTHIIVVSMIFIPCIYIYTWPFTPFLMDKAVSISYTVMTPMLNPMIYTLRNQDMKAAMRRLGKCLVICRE
Procedure, shortened: as §1

[6] = target: OR4D10 (Homo sapiens) (UniProt Q8NGI6)
Chain of OR4D10 (Homo sapiens) (Q8NGI6 whole entry): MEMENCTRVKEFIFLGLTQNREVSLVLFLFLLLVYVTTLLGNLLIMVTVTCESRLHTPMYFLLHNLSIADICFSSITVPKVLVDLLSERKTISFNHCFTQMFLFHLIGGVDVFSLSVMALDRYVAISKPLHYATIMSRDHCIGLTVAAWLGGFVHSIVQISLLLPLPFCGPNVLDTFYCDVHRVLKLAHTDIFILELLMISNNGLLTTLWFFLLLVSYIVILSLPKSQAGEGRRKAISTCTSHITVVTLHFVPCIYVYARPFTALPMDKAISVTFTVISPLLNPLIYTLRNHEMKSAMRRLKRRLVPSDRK
Procedure, shortened: as §1

[7] = target: OR4D11 (Homo sapiens) (UniProt Q8NGI4)
Chain of OR4D11 (Homo sapiens) (Q8NGI4 whole entry): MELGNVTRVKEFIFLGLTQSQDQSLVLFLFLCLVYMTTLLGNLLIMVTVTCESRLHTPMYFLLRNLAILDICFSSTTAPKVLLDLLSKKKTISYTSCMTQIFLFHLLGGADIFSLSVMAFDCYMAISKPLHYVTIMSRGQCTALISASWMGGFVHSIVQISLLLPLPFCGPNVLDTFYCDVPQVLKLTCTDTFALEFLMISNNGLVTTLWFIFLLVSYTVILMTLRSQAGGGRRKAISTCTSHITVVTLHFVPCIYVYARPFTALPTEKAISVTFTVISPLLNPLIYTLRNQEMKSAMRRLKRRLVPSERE
Procedure, shortened: as §1

[8] = tested on: OR4D1
Chain of OR4D1 (as listed by the source): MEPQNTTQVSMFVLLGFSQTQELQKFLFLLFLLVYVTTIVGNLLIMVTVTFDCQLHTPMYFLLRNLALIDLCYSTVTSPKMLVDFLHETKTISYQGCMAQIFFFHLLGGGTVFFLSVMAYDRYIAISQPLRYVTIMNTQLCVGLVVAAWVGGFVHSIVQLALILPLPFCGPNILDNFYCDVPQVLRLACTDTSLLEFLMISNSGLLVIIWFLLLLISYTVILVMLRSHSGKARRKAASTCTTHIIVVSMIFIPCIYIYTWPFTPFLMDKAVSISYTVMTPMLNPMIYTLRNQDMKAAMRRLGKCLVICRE
Procedure, shortened: as §1

[9] = target: OR4D2 (Homo sapiens) (UniProt P58180)
Chain of OR4D2 (Homo sapiens) (P58180 whole entry): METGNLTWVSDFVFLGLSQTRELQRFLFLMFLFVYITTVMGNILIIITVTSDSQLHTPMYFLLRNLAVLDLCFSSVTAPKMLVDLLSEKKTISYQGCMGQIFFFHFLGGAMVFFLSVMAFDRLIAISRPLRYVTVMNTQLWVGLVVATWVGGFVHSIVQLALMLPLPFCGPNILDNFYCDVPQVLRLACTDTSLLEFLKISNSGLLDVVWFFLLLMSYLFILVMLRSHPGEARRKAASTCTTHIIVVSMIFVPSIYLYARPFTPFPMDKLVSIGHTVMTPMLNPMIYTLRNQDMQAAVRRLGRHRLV
Procedure, shortened: as §1

[10] = tested on: OR4D2
Chain of OR4D2 (as listed by the source): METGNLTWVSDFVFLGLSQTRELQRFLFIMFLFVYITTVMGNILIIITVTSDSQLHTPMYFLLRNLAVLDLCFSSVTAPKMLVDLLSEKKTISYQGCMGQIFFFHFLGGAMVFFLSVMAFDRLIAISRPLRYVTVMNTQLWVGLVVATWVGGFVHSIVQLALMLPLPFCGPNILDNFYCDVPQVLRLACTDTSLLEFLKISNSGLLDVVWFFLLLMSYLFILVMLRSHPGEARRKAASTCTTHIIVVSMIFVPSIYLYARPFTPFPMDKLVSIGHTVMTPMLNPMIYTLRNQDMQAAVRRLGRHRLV
Procedure, shortened: as §1

[11] = target: OR4D5 (Homo sapiens) (UniProt Q8NGN0)
Chain of OR4D5 (Homo sapiens) (Q8NGN0 whole entry): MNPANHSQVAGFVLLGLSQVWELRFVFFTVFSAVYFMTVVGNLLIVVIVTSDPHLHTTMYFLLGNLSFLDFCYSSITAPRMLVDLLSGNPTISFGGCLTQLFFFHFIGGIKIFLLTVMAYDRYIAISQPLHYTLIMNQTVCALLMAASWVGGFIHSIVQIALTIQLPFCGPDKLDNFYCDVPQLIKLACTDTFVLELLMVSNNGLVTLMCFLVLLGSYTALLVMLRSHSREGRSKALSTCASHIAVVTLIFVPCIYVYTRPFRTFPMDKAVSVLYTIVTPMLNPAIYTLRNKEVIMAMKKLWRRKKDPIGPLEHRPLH
Procedure, shortened: as §1

[12] = target: OR4D6 (Homo sapiens) (UniProt Q8NGJ1)
Chain of OR4D6 (Homo sapiens) (Q8NGJ1 whole entry): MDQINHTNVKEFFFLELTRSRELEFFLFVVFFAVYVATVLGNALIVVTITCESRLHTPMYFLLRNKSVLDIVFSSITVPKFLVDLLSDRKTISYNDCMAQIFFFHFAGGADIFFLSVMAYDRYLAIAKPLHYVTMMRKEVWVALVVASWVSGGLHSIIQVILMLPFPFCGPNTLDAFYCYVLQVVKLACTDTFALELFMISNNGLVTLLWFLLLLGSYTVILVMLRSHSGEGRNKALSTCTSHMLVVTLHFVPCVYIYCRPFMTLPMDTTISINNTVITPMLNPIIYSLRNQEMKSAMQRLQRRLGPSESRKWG
Procedure, shortened: as §1

[13] = tested on: OR4D6
Chain of OR4D6 (as listed by the source): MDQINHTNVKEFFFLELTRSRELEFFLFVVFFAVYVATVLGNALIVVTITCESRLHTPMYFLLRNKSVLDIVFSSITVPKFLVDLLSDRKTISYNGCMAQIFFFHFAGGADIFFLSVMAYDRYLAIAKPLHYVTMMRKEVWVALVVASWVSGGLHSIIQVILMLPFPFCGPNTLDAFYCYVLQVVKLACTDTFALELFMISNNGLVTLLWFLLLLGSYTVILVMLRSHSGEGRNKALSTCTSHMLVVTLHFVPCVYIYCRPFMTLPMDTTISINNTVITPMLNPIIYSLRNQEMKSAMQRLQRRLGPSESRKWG
Procedure, shortened: as §1

[14] = target: OR4D9 (Homo sapiens) (UniProt Q8NGE8)
Chain of OR4D9 (Homo sapiens) (Q8NGE8 whole entry): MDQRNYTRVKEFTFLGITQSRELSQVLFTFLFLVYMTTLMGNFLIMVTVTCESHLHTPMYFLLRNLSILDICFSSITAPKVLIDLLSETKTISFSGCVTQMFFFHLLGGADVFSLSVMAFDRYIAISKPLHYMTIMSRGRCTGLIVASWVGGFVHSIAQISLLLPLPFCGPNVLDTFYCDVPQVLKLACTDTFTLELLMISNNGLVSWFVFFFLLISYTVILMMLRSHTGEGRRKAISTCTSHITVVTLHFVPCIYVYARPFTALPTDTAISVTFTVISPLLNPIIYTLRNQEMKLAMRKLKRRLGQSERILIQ
Procedure, shortened: as §1

[15] = target: T3, OR4E2 (Homo sapiens) (UniProt Q8NGC2)
T3 sequence (whole entry): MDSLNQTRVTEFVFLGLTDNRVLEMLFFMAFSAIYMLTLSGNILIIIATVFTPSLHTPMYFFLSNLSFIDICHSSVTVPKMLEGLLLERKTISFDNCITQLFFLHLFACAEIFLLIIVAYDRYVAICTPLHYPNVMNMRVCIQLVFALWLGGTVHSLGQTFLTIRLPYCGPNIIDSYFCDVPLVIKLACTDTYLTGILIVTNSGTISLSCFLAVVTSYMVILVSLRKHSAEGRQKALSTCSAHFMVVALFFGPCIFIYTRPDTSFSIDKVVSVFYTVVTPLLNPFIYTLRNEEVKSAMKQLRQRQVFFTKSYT
Procedure, shortened: as §1

[16] = tested on: T4, OR4E2
T4 sequence (whole entry): T3 sequence (whole entry) with V118M, Q234R
Procedure, shortened: as §1

[17] = target: T5, OR4F15 (Homo sapiens) (UniProt Q8NGB8)
T5 sequence (whole entry): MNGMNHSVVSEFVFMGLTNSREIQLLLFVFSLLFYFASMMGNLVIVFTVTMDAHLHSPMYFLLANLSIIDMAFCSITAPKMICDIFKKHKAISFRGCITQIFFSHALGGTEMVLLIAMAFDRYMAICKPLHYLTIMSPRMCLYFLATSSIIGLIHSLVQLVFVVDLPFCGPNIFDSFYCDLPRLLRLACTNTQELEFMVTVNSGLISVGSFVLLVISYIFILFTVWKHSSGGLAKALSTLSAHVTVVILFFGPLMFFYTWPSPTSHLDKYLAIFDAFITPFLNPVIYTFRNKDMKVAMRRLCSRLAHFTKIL
Procedure, shortened: as §1

[18] = tested on: OR4CF
Chain of OR4CF (as listed by the source): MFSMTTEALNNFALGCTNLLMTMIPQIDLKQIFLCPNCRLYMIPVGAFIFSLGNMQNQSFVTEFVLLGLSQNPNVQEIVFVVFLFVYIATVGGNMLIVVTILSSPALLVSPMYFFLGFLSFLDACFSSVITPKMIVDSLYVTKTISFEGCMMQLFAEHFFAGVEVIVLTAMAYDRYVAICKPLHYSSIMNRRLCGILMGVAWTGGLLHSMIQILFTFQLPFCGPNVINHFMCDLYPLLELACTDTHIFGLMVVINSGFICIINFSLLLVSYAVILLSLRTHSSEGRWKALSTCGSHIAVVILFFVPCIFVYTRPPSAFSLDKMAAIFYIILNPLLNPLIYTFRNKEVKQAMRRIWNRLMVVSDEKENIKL
Procedure, shortened: as §1

[19] = tested on: T6, OR4E2 A119T
T6 sequence (whole entry): T3 sequence (whole entry) with V118M, A119T, Q234R
Procedure, shortened: as §1

[20] = target: OR4E1 (Homo sapiens) (UniProt P0C645)
Chain of OR4E1 (Homo sapiens) (P0C645 whole entry): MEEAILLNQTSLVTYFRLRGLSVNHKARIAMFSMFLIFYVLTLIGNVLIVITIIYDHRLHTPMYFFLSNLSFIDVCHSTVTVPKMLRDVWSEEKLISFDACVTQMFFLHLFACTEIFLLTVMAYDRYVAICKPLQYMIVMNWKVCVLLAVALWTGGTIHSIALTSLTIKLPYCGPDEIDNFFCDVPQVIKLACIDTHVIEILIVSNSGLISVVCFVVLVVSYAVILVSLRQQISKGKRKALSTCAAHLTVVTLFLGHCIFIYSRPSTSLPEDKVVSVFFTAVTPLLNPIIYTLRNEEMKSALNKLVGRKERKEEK
Procedure, shortened: as §1

Measured: odorant receptor agonist call

CCCCCCC=CCCC=O
not listed: [18] | [19] | [20]
inactive: all other assays above

CC1=NC(C)C(C)S1 (stereo unspecified)
not listed: [20]
inactive: all other assays above

CCCCC(S)C(C)CO (stereo unspecified)
inactive: [5] | [6] | [7] | [9] | [11] | [12] | [14] | [15] | [17]

CC(CO)CS (stereo unspecified)
inactive: [5] | [6] | [7] | [9] | [11] | [12] | [14] | [15] | [17]

CCC1OC(=O)C(O)=C1C (stereo unspecified)
not listed: [20]
inactive: all other assays above

CC(=O)c1c(C)c([N+](=O)[O-])c(C(C)(C)C)c([N+](=O)[O-])c1C
inactive: [5] | [6] | [7] | [9] | [11] | [12] | [14] | [20] | [15] | [17]

CC1CCCCCCCCCCCCC(=O)C1 (stereo unspecified)
inactive: [5] | [6] | [7] | [9] | [11] | [12] | [14] | [20] | [15] | [17]

CCCCCC(S)C(C)CO (stereo unspecified)
inactive: [5] | [6] | [7] | [9] | [11] | [12] | [14] | [15] | [17]

CC(C)=CCCC(C)=CCO
inactive: [16]

Cc1cnc(C)c(C)n1
not listed: [20]
inactive: all other assays above

CCC1OC(C)=C(O)C1=O (stereo unspecified)
not listed: [20]
inactive: all other assays above

CCCCCC(=O)C(C)C(C)=O (stereo unspecified)
inactive: [5] | [6] | [7] | [9] | [11] | [12] | [14] | [15] | [17]

CCC(S)C(C)CO (stereo unspecified)
inactive: [5] | [6] | [7] | [9] | [11] | [12] | [14] | [15] | [17]

CC1=C(O)C(=O)OC1C (stereo unspecified)
not listed: [20]
inactive: all other assays above

CC1=C(O)C(=O)C(C)O1 (stereo unspecified)
not listed: [20]
inactive: all other assays above

CCCC(S)CCOC(C)=O (stereo unspecified)
not listed: [20]
inactive: all other assays above
